Data on 24 molecules can be found in ChEMBL document CHEMBL1145333, “Low molecular weight activated protein C inhibitors as a potential treatment for hemophilic disorders” (J Med Chem, 2006).

Test [1] addresses Vitamin K-dependent protein C (Homo sapiens, UniProt P04070). Kind of test: Inhibition of human aPC.
The next test has as its target Prothrombin (Homo sapiens, UniProt P00734). Kind of test: Inhibition of human thrombin activity. A digest of the protocol: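 Thrombin counterscreen using its natural substrate, fibrinogen. Result expressed as an IC50.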
Test [2] is filed under the species Homo sapiens. Kind of test: Increase in thrombin generation in human moderate hemophilia A platelet poor plasma by thrombogram assay at 10 uM. The note with it: in the assay text read “10 nM” for “10 uM”. The format is functional. In a few lines:
(§1)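 Calibrated automated thrombogram in human moderate hemophilia A platelet-poor plasma (FVIII < 5%). Thrombin generation triggered via the intrinsic coagulation pathway. Inhibitor incubated in the plasma at 10 and 20 nM alongside a 0 nM control. Read-out is the thrombin generation curve and its peak thrombin level (nM).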

Test [3] is filed under the species Homo sapiens. Description: Increase in thrombin generation in human moderate hemophilia A pooled poor platelet plasma by thrombogram assay at 20 uM. Type of test: functional. The note with it: in the assay text read “20 nM” for “20 uM”. A digest of the protocol:
as §1

The species named for test [4] is Homo sapiens. Description: Increase in thrombin generation in human severe hemophilia A pooled poor platelet plasma at 20 nM relative to control by thrombogram assay.

Vitamin K-dependent protein C, sequence (P04070 43-197 limits assumed): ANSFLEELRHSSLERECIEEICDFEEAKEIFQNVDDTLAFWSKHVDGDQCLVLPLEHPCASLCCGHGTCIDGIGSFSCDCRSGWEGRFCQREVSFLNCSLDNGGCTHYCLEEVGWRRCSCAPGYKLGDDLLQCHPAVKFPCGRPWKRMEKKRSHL
Vitamin K-dependent protein C, sequence (P04070 212-461 limits assumed): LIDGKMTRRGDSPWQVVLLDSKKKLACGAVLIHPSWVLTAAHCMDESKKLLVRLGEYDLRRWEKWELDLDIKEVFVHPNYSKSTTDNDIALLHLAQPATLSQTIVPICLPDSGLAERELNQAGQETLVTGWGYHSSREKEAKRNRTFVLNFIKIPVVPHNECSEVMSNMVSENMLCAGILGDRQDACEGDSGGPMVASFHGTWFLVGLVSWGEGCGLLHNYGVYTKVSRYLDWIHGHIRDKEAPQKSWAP

By IC50 is commonly meant the concentration needed to halve the response being measured. Read a high IC50 as lower potency. Regarding `N=C(N)c1ccc(CNC(=O)C2(NC(=O)[C@@H](CC3CCCCC3)NCC(=O)O)Cc3ccccc3C2)cc1`, the figures for the 50% inhibitory concentration (IC50) (in test [1]; against Prothrombin) were 0.1 µM and 1.25 µM, respectively.

Regarding `CC(C)[C@@H](NCC(=O)O)C(=O)N[C@H](C(=O)NCc1ccc(C(=N)N)cc1)C(c1ccccc1)c1ccccc1`, the half-inhibitory concentration (IC50) in test [1] is greater than 33 µM.

Take `CC(C)[C@@H](NCC(=O)O)C(=O)N[C@@H](Cc1ccccc1)C(=O)NCc1ccc(C(=N)N)cc1`: the IC50 in test [1] was found to be 0.71 µM; on Prothrombin it was 13.3 µM.

Turning to `CC[C@@H](NCC(=O)O)C(=O)NC1(C(=O)NCc2ccc(C(=N)N)cc2)Cc2ccccc2C1`, the IC50 in test [1] turned out to be 2.04 µM; against Prothrombin, 300 µM.

For `CC(C)(C)[C@@H](NCC(=O)O)C(=O)NC1(C(=O)NCc2ccc(C(=N)N)cc2)Cc2ccccc2C1`, the IC50 in test [1] stood at 3.83 µM; on Prothrombin it was 300 µM.

As to `CC(C)[C@@H](NCC(=O)O)C(=O)NC1(C(=O)NCc2ccc(C(=N)N)cc2)Cc2cc3ccccc3cc2C1`, the IC50 in test [1] is 9.28 µM; against Prothrombin, greater than 300 µM.

For `N=C(N)c1ccc(CNC(=O)C2(NC(=O)[C@@H](Cc3ccccc3)NCC(=O)O)Cc3ccccc3C2)cc1`, the half-maximal inhibitory concentration (IC50) in test [1] is 11.3 µM; on Prothrombin, 10 µM.

As for `N=C(N)c1ccc(CNC(=O)C2(NC(=O)[C@@H](NCC(=O)O)C3CCCCC3)Cc3ccccc3C2)cc1`, the concentration for half-maximal inhibition (IC50) (in test [1]; on Prothrombin) was greater than 33 µM in each case.

For the molecule `N=C(N)c1ccc(CNC(=O)C2(NC(=O)CNCC(=O)O)Cc3ccccc3C2)cc1`, the IC50 was greater than 33 µM in test [1] and 100 µM against Prothrombin.

In the case of `N=C(N)c1ccc(CNC(=O)C2(NC(=O)[C@H](NCC(=O)O)C3CCCCC3)Cc3ccccc3C2)cc1`, the Activity worked out at 160 nM in the test listed under Homo sapiens [2], 160 nM in the test listed under Homo sapiens [3] and 201 nM in the test filed under Homo sapiens [4]. The IC50 at Prothrombin worked out at 47 µM.

Consider `CC(C)[C@@H](NCC(=O)O)C(=O)NC1(C(=O)NCc2ccc(C(=N)N)cc2)Cc2cccc3cccc(c23)C1`, for which the IC50 in test [1] is 0.43 µM; at Prothrombin it was greater than 300 µM.

Regarding `CCC(C)[C@@H](NCC(=O)O)C(=O)NC1(C(=O)NCc2ccc(C(=N)N)cc2)Cc2ccccc2C1` (some centres undefined), the concentration for half-maximal inhibition (IC50) came out at 1.12 µM in test [1] and 85 µM at Prothrombin.

`CC(C)[C@@H](NCC(=O)O)C(=O)NC1(C(=O)NCc2ccc(C(=N)N)cc2)Cc2ccc3ccccc3c2C1` (some centres undefined): the IC50 in test [1] was 0.25 µM; against Prothrombin, 0.77 µM.

For `CC(C)(NCC(=O)O)C(=O)NC1(C(=O)NCc2ccc(C(=N)N)cc2)Cc2ccccc2C1`, the results for the IC50 (in test [1]; on Prothrombin) were 44 µM and greater than 300 µM, respectively.

Turning to `N=C(N)c1ccc(CNC(=O)C2(NC(=O)C3(NCC(=O)O)CCCC3)Cc3ccccc3C2)cc1`, the 50% inhibitory concentration (IC50) in test [1] worked out at 53 µM; on Prothrombin, 4.4 µM.

Regarding `C[C@@H](NCC(=O)O)C(=O)NC1(C(=O)NCc2ccc(C(=N)N)cc2)Cc2ccccc2C1`, the IC50 in test [1] came to 9.08 µM; against Prothrombin it was 33 µM.

With `CC(C)C[C@@H](NCC(=O)O)C(=O)NC1(C(=O)NCc2ccc(C(=N)N)cc2)Cc2ccccc2C1`, the half-maximal inhibitory concentration (IC50) is 0.75 µM in test [1] and greater than 33 µM against Prothrombin.

For the molecule `CC(C)[C@@H](NCC(=O)O)C(=O)NC1(C(=O)NCc2ccc(C(=N)N)cc2)Cc2ccccc2-c2ccccc2C1`, the concentration for half-maximal inhibition (IC50) in test [1] is 12.7 µM; at Prothrombin, greater than 300 µM.

Take `COc1cc2c(cc1OC)CC(NC(=O)[C@H](NCC(=O)O)C(C)C)(C(=O)NCc1ccc(C(=N)N)cc1)C2`: the IC50 was 10.9 µM in test [1] and greater than 33 µM at Prothrombin.

`CC(C)[C@@H](NCC(=O)O)C(=O)N[C@H](C(=O)NCc1ccc(C(=N)N)cc1)C1Cc2ccccc2C1`: the results for the IC50 (in test [1]; against Prothrombin) were 0.35 µM and greater than 33 µM, respectively.

Turning to `CC(C)[C@@H](NCC(=O)O)C(=O)NC1(C(=O)NCc2ccc(C(=N)N)cc2)Cc2ccccc2C1`, the 50% inhibitory concentration (IC50) in test [1] was 0.8 µM; on Prothrombin it was greater than 300 µM.

Consider `CC(C)[C@@H](NCC(=O)O)C(=O)NC1(C(=O)NCc2ccc(C(=N)N)cc2)Cc2ccncc2C1` (some centres undefined), for which the values for the IC50 (in test [1]; on Prothrombin) were 1.7 µM and 100 µM, respectively.

Take `CC(C)[C@@H](NCC(=O)O)C(=O)NC1(C(=O)NCc2ccc(C(=N)N)cc2)Cc2cccnc2C1` (single isomer, unassigned; diastereomer 1): the results for the IC50 (in test [1]; at Prothrombin) were 1.07 µM and 300 µM, respectively.

As for `CC(C)[C@@H](NCC(=O)O)C(=O)NC1(C(=O)NCc2ccc(C(=N)N)cc2)Cc2cccnc2C1` (single isomer, unassigned; diastereomer 2), the values for the IC50 (in test [1]; at Prothrombin) were 1.14 µM and 300 µM, respectively.
